# Measurements: ChEMBL document CHEMBL2010803, “Novel NSAID 1-acyl-4-cycloalkyl/arylsemicarbazides and 1-acyl-5-benzyloxy/hydroxy carbamoylcarbazides as potential anticancer agents and antioxidants” (Eur J Med Chem, 2012)
# Calls of active or inactive are those of the source. The rule behind the calls is not given here.
# Columns and labels:
# [1] = tested on: Influenza B virus; assay: Antiviral activity against Influenza B virus infected in MDCK cells assessed as inhibition of virus-induced cytopathic effect at 0.32 to 100 uM; type: functional, organism-based
# Procedure, shortened: (§1)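 Confluent MDCK monolayers were infected in the presence of the compound at 100, 40, 8, 1.6 and 0.32 μM. Viral cytopathicity was scored once it was complete in untreated infected control cultures.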
# [2] = tested on: Human alphaherpesvirus 2; assay: Antiviral activity against HSV2 G infected in human lung fibroblast assessed as inhibition of virus-induced cytopathic effect at 0.32 to 100 uM; type: functional, organism-based; details: strain G
# Procedure, shortened: (§2)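 Confluent cell cultures were infected with 100 CCID50 of virus in the presence of test compound at 100, 40, 8, 1.6 and 0.32 μM. Cytopathic effect was scored once it was complete in untreated infected controls.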
# [3] = tested on: Vesicular stomatitis virus; assay: Antiviral activity against Vesicular stomatitis virus infected in human cervix carcinoma cells assessed as inhibition of virus-induced cytopathic effect at 0.32 to 100 uM; type: functional, organism-based
# Procedure, shortened: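 Confluent human cervix carcinoma (HeLa) cultures received 100 CCID50 of VSV together with the compound at 100, 40, 8, 1.6 or 0.32 μM. Cytopathicity was read at the point of full CPE in infected, untreated control wells.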
# [4] = tested on: MCF7; assay: Cytostatic activity against human MCF7 cells after 72 hrs by MTT assay; type: functional, cell-based; details: MCF7, 72 h
# Procedure, shortened: (§3)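 Monolayers in DMEM with 10% FBS, 2 mM L-glutamine and penicillin/streptomycin, 37 °C, 5% CO2. Seeded at 1–3 × 10^4 cells/ml, then compound added in tenfold dilutions (10⁻⁸–10⁻⁴ M) for 72 h. MTT read at 570 nm; percent growth taken against time-zero and untreated controls. IC50 by linear regression; quadruplicate, at least two experiments.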
# [5] = tested on: HCT-116; assay: Cytostatic activity against human HCT116 cells after 72 hrs by MTT assay; type: functional, cell-based; details: HCT-116, 72 h; procedure, shortened: as §3
# [6] = tested on: CCRF-CEM; assay: Cytostatic activity against human CEM cells after 3 days by coulter counter analysis; type: functional, cell-based; details: 72 h
# Procedure, shortened: (§4)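 300,000–500,000 cells/ml mixed 1:1 with compound dilutions and incubated at 37 °C for 2 days (L1210) or 3 days (CEM, HeLa). Cell number counted with a Coulter counter; HeLa trypsinized before counting.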
# [7] = tested on: Human alphaherpesvirus 1; assay: Antiviral activity against HSV1 KOS infected in human lung fibroblast assessed as inhibition of virus-induced cytopathic effect at 0.32 to 100 uM; type: functional, organism-based; procedure, shortened: as §2
# [8] = tested on: Mammalian orthoreovirus 1; assay: Antiviral activity against Reovirus-1 infected in african green monkey Vero cells assessed as inhibition of virus-induced cytopathic effect at 0.32 to 100 uM; type: functional, organism-based; procedure, shortened: as §2
# [9] = tested on: Human immunodeficiency virus 2; assay: Antiviral activity against HIV2 ROD infected in human CEM cells assessed as inhibition of virus-induced CEM giant cell formation at 0.32 to 100 uM after 4 days; type: functional, organism-based; details: ISOLATE ROD, CCRF-CEM
# Procedure, shortened: (§5)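 CEM cells (~3 × 10^5 cells/cm³) exposed to 100 CCID50/ml of virus and seeded into wells holding compound dilutions. Incubated 4 days at 37 °C, then giant cell formation examined microscopically.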
# [10] = tested on: Vaccinia virus; assay: Antiviral activity against Vaccinia virus infected in human lung fibroblast assessed as inhibition of virus-induced cytopathic effect at 0.32 to 100 uM; type: functional, organism-based; details: Orthopoxvirus vaccinia
# [11] = tested on: Glycine max; assay: Inhibition of soybean LOX assessed as conversion of sodium linoleate to 13- hydroperoxylinoleic acid at 100 uM
# [12] = tested on: Influenza A virus; assay: Antiviral activity against Influenza A virus H1N1 infected in MDCK cells assessed as inhibition of virus-induced cytopathic effect at 0.32 to 100 uM; type: functional, organism-based; procedure, shortened: as §1
# [13] = tested on: Vesicular stomatitis virus; assay: Antiviral activity against VSV infected in human lung fibroblast assessed as inhibition of virus-induced cytopathic effect at 0.32 to 100 uM; type: functional, organism-based
# [14] = tested on: Feline coronavirus; assay: Antiviral activity against Feline coronavirus infected in feline CRFK cells assessed as inhibition of virus-induced cytopathic effect at 0.32 to 100 uM; type: functional, organism-based; procedure, shortened: as §2
# [15] = tested on: Punta Toro virus; assay: Antiviral activity against Punta Toro virus infected in african green monkey Vero cells assessed as inhibition of virus-induced cytopathic effect at 0.32 to 100 uM; type: functional, organism-based; procedure, shortened: as §2
# [16] = tested on: Coxsackievirus B4; assay: Antiviral activity against Coxsackievirus B4 infected in human cervix carcinoma cells assessed as inhibition of virus-induced cytopathic effect at 0.32 to 100 uM; type: functional, organism-based; procedure, shortened: as §2
# [17] = tested on: Influenza A virus; assay: Antiviral activity against Influenza A virus H3N2 infected in MDCK cells assessed as inhibition of virus-induced cytopathic effect at 0.32 to 100 uM; type: functional, organism-based; procedure, shortened: as §1
# [18] = tested on: Radical scavenging activity; assay: Antioxidant activity assessed as DPPH free radical scavenging activity at 100 uM after 60 mins by spectrophotometric analysis; type: functional
# Procedure, shortened: (§6)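 0.05 mM DPPH in absolute ethanol mixed with an equal volume of compound in DMSO (final 100 μM). Shaken and left 20 or 60 min, then absorbance read at 517 nm and percent activity calculated. Three replicates, averaged.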
# [19] = tested on: Human respirovirus 3; assay: Antiviral activity against Parainfluenza virus 3 infected in african green monkey Vero cells assessed as inhibition of virus-induced cytopathic effect at 0.32 to 100 uM; type: functional, organism-based; procedure, shortened: as §2
# [20] = tested on: L1210; assay: Cytostatic activity against mouse L1210 cells after 2 days by coulter counter analysis; type: functional, cell-based; details: L1210, 48 h; procedure, shortened: as §4
# [21] = tested on: Felid alphaherpesvirus 1; assay: Antiviral activity against Feline herpesvirus infected in feline CRFK cells assessed as inhibition of virus-induced cytopathic effect at 0.32 to 100 uM; type: functional, organism-based; procedure, shortened: as §2
# [22] = tested on: Coxsackievirus B4; assay: Antiviral activity against Coxsackievirus B4 infected in african green monkey Vero cells assessed as inhibition of virus-induced cytopathic effect at 0.32 to 100 uM; type: functional, organism-based; procedure, shortened: as §2
# [23] = tested on: Sindbis virus; assay: Antiviral activity against Sindbis virus infected in african green monkey Vero cells assessed as inhibition of virus-induced cytopathic effect at 0.32 to 100 uM; type: functional, organism-based; procedure, shortened: as §2
# [24] = tested on: Respiratory syncytial virus; assay: Antiviral activity against RSV infected in human cervix carcinoma cells assessed as inhibition of virus-induced cytopathic effect at 0.32 to 100 uM; type: functional, organism-based; procedure, shortened: as §2
# [25] = tested on: Radical scavenging activity; assay: Antioxidant activity assessed as DPPH free radical scavenging activity at 100 uM after 20 mins by spectrophotometric analysis; type: functional; procedure, shortened: as §6
# [26] = tested on: Human immunodeficiency virus 1; assay: Antiviral activity against HIV1 3B infected in human CEM cells assessed as inhibition of virus-induced CEM giant cell formation at 0.32 to 100 uM after 4 days; type: functional, organism-based; details: CCRF-CEM; procedure, shortened: as §5
# [27] = tested on: HeLa; assay: Cytostatic activity against human HeLa cells after 3 days by coulter counter analysis; type: functional, cell-based; details: 72 h; procedure, shortened: as §4
# [28] = Antioxidant activity assessed as inhibition of AAPH-induced linoleic acid lipid peroxidation by measuring conjugated diene hydroperoxide level; type: functional; set-up: concentration or dose not given beside the values; details: dose or concentration not given here
# Procedure, shortened: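 Linoleic acid sodium salt (10 μL of 16 mM) in 0.05 M phosphate buffer pH 7.4 at 37 °C. Oxidation started under air with 50 μL of 40 mM AAPH. Conjugated diene hydroperoxide formation followed as absorbance rise at 234 nm; control contains the same DMSO level. At least triplicate.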
# [29] = tested on: NCI-H460; assay: Cytostatic activity against human NCI-H460 cells after 72 hrs by MTT assay; type: functional, cell-based; details: NCI-H460, 72 h; procedure, shortened: as §3
Structure (SMILES),inhibition [1],inhibition [2],inhibition [3],IC50 [4] [µM],IC50 [5] [µM],IC50 [6] [µM],inhibition [7],inhibition [8],inhibition [9],inhibition [10],inhibition [11],inhibition [12],inhibition [13],inhibition [14],inhibition [15],inhibition [16],inhibition [17],Activity [18],inhibition [19],IC50 [20] [µM],other results
CC(C(=O)NN)c1cccc(Cc2ccccc2)c1 (stereo unspecified),inactive,inactive,inactive,> 100,> 100,150,inactive,inactive,inactive,inactive,10%,inactive,inactive,inactive,inactive,inactive,inactive,inactive,inactive,212,inhibition [21]: inactive; inhibition [22]: inactive; inhibition [23]: inactive; inhibition [24]: inactive; Activity [25]: inactive; inhibition [26]: inactive; IC50 [27]: 142 µM; inhibition [28]: 6%; IC50 [29]: > 100 µM
CC(C)Cc1ccc(C(C)C(=O)NNC(=O)NCc2ccccc2)cc1 (stereo unspecified),inactive,inactive,inactive,29,34,74,inactive,inactive,inactive,inactive,inactive,inactive,inactive,inactive,inactive,inactive,inactive,inactive,inactive,110,inhibition [21]: inactive; inhibition [22]: inactive; inhibition [23]: inactive; inhibition [24]: inactive; Activity [25]: inactive; inhibition [26]: inactive; IC50 [27]: 173 µM; inhibition [28]: 12%; IC50 [29]: 59 µM
CC(C)Cc1ccc(C(C)C(=O)NNC(=O)NO)cc1 (stereo unspecified),inactive,inactive,inactive,> 100,> 100,205,inactive,inactive,inactive,inactive,7%,inactive,inactive,inactive,inactive,inactive,inactive,54%,inactive,108,inhibition [21]: inactive; inhibition [22]: inactive; inhibition [23]: inactive; inhibition [24]: inactive; Activity [25]: 29%; inhibition [26]: inactive; IC50 [27]: 160 µM; inhibition [28]: 20%; IC50 [29]: > 100 µM
O=C(NNC(=O)n1nnc2ccccc21)NOCc1ccccc1,inactive,inactive,inactive,> 100,> 100,> 250,inactive,inactive,inactive,inactive,inactive,inactive,inactive,inactive,inactive,inactive,inactive,85%,inactive,> 250,inhibition [21]: inactive; inhibition [22]: inactive; inhibition [23]: inactive; inhibition [24]: inactive; Activity [25]: 85%; inhibition [26]: inactive; IC50 [27]: > 250 µM; inhibition [28]: 31%; IC50 [29]: > 100 µM
